Data: PubChem BioAssay
Active and inactive are the calls of the source. Rule as the data show it, unless noted: active = inhibition above about 30%; inactive = the rest.

What was measured:
[1] = reduced viability of SK-BR-3 breast cancer cells – cell-based, 24 h, human, pilot screen (AID 572;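 active = viability at or below 10% of carrier control in both of two separate runs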;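 also: compound exposure lasted between 18 and 24 h rather than exactly 24 h; 100% = carrier-treated control wells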); details: SK-BR-3 viability, CellTiter-Glo luminescence, at 10 µM, stronger effect = lower value
[2] = HUVEC growth inhibition – cell-based, human, primary screen (AID 575;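 active = viability at or below 30% in both replicate assays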;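 also: 100% = median of untreated cell wells with 0.1% DMSO on each plate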); details: HUVEC proliferation, CellTiter-Glo luminescence, 72 h; at 10 µM; stronger effect = lower value
Method in brief: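 Test system: primary human umbilical vein endothelial cells. Quantity: 1250 cells/well. Compound: single 10 µM dose, 0.1% DMSO, from 5x medium stock. Timing: 72 h treatment at 37 °C. Detection: ATP-based CellTiter-Glo luminescent read. Benchmarks: vehicle and MePR control wells. Format: 384-well plates coated with collagen.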

[3] = yeast transport mutant growth inhibition pilot in 384-well plates, post-Golgi transport modulator project (AID 636; in the data active = inhibition above about 31%); details: absorbance 615 nm, about 18 h, stronger effect = higher value
[4] = growth suppression of yeast trafficking mutant, preliminary HTS, modulators of trafficking downstream of Golgi apparatus project, 1536-format plate, OD 615 nm (AID 637); details: yeast transport mutant growth, absorbance 615 nm, 18 h; stronger effect = higher value
[5] = MRP1 drug-resistance reversers in H69AR cells – cell-based, doxorubicin co-treatment, pilot screen (AID 601;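 active = viability loss from added drug above about 55%, and viability with drug at most 40%, in both replicates, limit read from the data, passing the limit was not always enough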); details: CellTiter-Glo, 72 h, at 10 µM; for differential viability (reversal): stronger effect = higher value
[6] = H69AR cell proliferation blockers – human, duplicate replicates, primary screen (AID 580;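 active = viability at or under a set limit in both replicates, limit being median viability minus 3 SD, cut at about 48% in these data, passing the limit was not always enough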;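 also: 100% = mean luminescence of untreated wells and 0% = no signal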); details: H69AR lung tumor cells viability, ATP luminescence, 72 h; at 10 µM; stronger effect = lower value
[7] = H69AR cells + 2 uM doxorubicin, measured here: viability with 2 uM doxorubicin, stronger effect = lower value
[8] = H69AR cells, compound alone cytotoxicity

SMILES | viability [1] | viability [2] | inhibition [3] | inhibition [4] | differential viability (reversal) ([5]; H69AR cells + 2 uM doxorubicin) | viability [5, 7] | viability [5, 8] | viability [6]
CCOC(=O)N1CCC(=C2c3ccc(Cl)cc3CCc3cccnc32)CC1 | 116% (inactive) | 52.7% (inactive) | 1.95% (inactive) | 12.2% (inactive) |  |  |  | 
CN(C)c1ccc(O)c2c1CC1CC3[C@@H](N(C)C)C(=O)C(C(N)=O)=C(O)[C@]3(O)C(=O)C1=C2O (stereo not given in full) | 92% (inactive) | 92.6% (inactive) | 2.73% (inactive) | 29.7% (inactive) | -6.56% (inactive) | 39.2% | 32.7% | 
CN1CCN(C2=Nc3cc(Cl)ccc3Nc3ccccc32)CC1 | 94% (inactive) |  | 1.82% (inactive) | 3.67% (inactive) | 17% (inactive) | 51% | 68% | 68% (inactive)
Fc1ccc(C(c2ccc(F)cc2)N2CCN(C/C=C/c3ccccc3)CC2)cc1 | 89% (inactive) |  | 3.38% (inactive) | -1.17% (inactive) | -5.65% (inactive) | 82.3% | 76.7% | 76.7% (inactive)
N#Cc1ccccc1Cn1c(=O)n(Cc2ccc(C(=O)NCc3ccco3)cc2)c(=O)c2ccccc21 | 73% (inactive) |  | -1.82% (inactive) | -7.21% (inactive) | -8.33% (inactive) | 19.4% | 11% | 11% (active)
Oc1ccc(/C=C/c2cc(O)cc(O)c2)cc1 | 115% (inactive) |  | 0.13% (inactive) | -5.17% (inactive) | -11.7% (inactive) | 88.6% | 76.9% | 76.9% (inactive)
CCc1nnc(NC(=O)c2ccc(S(=O)(=O)N(CC(C)C)CC(C)C)cc2)o1 | 77% (inactive) |  | 3.9% (inactive) | 0.66% (inactive) | -28.4% (inactive) | 61.4% | 32.9% | 32.9% (active)
COc1ccc(-n2cc(-c3ccccc3)c3c(N4CCN(CCO)CC4)ncnc32)cc1 | 100% (inactive) |  | -6.13% (inactive) | 0.48% (inactive) | 10.5% (inactive) | 45.7% | 56.2% | 56.2% (inactive)
O=C(O)c1cc(O)c2c(c1)C(=O)c1cccc(O)c1C2=O | 87% (inactive) |  | -4.42% (inactive) | 1.83% (inactive) | -14.5% (inactive) | 91.4% | 76.9% | 76.9% (inactive)
CCCCC[C@H](O)/C=C/[C@H]1C=CC(=O)[C@@H]1C/C=C\CCCC(=O)O | 111% (inactive) |  | -2.99% (inactive) | -0.5% (inactive) | 9.76% (inactive) | 57.6% | 67.4% | 67.4% (inactive)
O=C(CCCN1CCC(O)(c2ccc(Cl)cc2)CC1)c1ccc(F)cc1 | 79% (inactive) |  | 2.34% (inactive) | -3.17% (inactive) | 3.11% (inactive) | 80.9% | 84% | 84% (inactive)
Cc1ccc(Cl)cc1N1CCN(C(=O)c2cn(C)c(=O)c3c2c2ccccc2n3C)CC1 | 94% (inactive) |  | -1.73% (inactive) | 4.73% (inactive) | -28.7% (inactive) | 31.8% | 3.07% | 3.07% (active)
O=C(Nc1ccc2nn(-c3ccccc3)nc2c1)c1ccc(Br)o1 | 67.5% (inactive) |  | -7.43% (inactive) | -10.3% (inactive) | -0.29% (inactive) | 9.78% | 9.49% | 9.49% (active)
Cc1nnc(NCc2n[nH]c(=O)c3ccccc23)c2ccccc12 | 72% (inactive) |  | -3.38% (inactive) | 1.64% (inactive) | -14.8% (inactive) | 81.9% | 67.1% | 67.1% (inactive)
O=S(=O)(c1cccc2cnccc12)N1CCCNCC1 | 140% (inactive) |  | -2.08% (inactive) | 4.5% (inactive) | 1.83% (inactive) | 95.5% | 97.4% | 97.4% (inactive)
Oc1cccc(Nc2nc(NCC3CCCO3)c3ccccc3n2)c1 (stereo not given) | 73% (inactive) |  | -5% (inactive) | 3.17% (inactive) | -19.3% (inactive) | 41.4% | 22.1% | 22.1% (active)
Cc1cc(-n2c(C)cc(C(=O)CSc3nnnn3-c3ccc(Cl)cc3)c2C)no1 | 81.5% (inactive) |  | -3.73% (inactive) | -5.56% (inactive) | 4.86% (inactive) | 44.3% | 49.2% | 
Cc1cc(C)c2ccc(N)nc2c1O | 87.5% (inactive) |  | -1.43% (inactive) | -1.48% (inactive) | -7.52% (inactive) | 28.9% | 21.4% | 21.4% (active)
COC(=O)Nc1nc2ccc(Sc3ccccc3)cc2[nH]1 | 90% (inactive) |  | 3.25% (inactive) | 25.2% (inactive) | -13.4% (inactive) | 25.1% | 11.7% | 
C(=C\c1ccccc1)/CN1CCN(C(c2ccccc2)c2ccccc2)CC1 | 90% (inactive) |  | 1.43% (inactive) | -3% (inactive) | -2.73% (inactive) | 73.7% | 71% | 71% (inactive)
